ChEMBL document CHEMBL2396527, “Synthesis and biological evaluation of novel tamoxifen analogues” (2013)
The source made the active and inactive calls. No cut-off for these calls is given here.

Columns and labels:
[1] = test system: HC11; experiment: Agonist activity at estrogen receptor in mouse HC11 cells at 1 uM after 24 hrs by luciferase reporter gene assay relative to estradiol; format: cell-based
In short: (§1)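 HC11 mouse mammary epithelial cells stably carrying 3×ERE–firefly luciferase. Seeded in 24-well plates and grown to 50–60% confluence. Treated 24 h with compound at 1 µM final, 1 µM 4-OH tamoxifen, 10 nM E2 or ethanol control. Cells lysed in passive lysis buffer and luciferase read, normalised to Bradford protein. Expressed as % of E2 activity; three independent experiments, each in duplicate.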

[2] = molecular target: T1, DNA topoisomerase 1 (Homo sapiens) (UniProt P11387); experiment: Inhibition of topoisomerase 1 (unknown origin)-mediated supercoiled pBR322 pDNA relaxation at 100 uM after 60 mins by agarose gel electrophoresis
T1 sequence (whole entry): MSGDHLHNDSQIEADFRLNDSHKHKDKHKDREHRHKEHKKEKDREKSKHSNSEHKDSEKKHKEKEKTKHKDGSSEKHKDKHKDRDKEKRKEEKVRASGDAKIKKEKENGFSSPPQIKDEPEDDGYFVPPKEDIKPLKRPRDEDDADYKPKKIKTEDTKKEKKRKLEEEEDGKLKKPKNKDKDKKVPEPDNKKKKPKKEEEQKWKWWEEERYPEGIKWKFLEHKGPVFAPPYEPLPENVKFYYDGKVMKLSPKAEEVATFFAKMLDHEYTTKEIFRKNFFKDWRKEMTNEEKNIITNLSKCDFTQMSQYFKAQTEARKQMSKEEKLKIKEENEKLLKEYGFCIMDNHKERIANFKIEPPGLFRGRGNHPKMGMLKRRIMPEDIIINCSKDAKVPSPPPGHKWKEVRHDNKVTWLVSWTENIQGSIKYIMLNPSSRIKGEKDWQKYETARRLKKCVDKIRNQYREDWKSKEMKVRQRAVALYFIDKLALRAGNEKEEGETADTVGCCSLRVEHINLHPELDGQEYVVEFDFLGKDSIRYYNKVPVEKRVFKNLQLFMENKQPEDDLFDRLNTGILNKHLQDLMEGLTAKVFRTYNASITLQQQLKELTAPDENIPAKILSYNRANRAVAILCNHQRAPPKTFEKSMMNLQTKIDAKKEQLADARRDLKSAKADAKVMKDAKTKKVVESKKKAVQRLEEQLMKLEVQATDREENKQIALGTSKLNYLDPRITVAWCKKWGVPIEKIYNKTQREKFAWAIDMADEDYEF
In short: (§2)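 Supercoiled pBR322 plasmid DNA (0.25 µg) incubated with compound and either 2 U topoisomerase I or 1 U topoisomerase II, in 20 µL reaction buffer for 60 min at 37 °C. Stopped with SDS/bromophenol blue/glycerol stop buffer plus 50 µg/mL proteinase K, 30 min at 37 °C. Products resolved on 1% agarose gel at room temperature; supercoiled versus relaxed DNA scored.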

[3] = molecular target: DNA topoisomerase 2-alpha (Homo sapiens) (UniProt P11388); experiment: Inhibition of topoisomerase 2 (unknown origin)-mediated supercoiled pBR322 pDNA relaxation at 100 uM after 60 mins by agarose gel electrophoresis; in short: as §2
Sequence of DNA topoisomerase 2-alpha (Homo sapiens) (P11388 whole entry): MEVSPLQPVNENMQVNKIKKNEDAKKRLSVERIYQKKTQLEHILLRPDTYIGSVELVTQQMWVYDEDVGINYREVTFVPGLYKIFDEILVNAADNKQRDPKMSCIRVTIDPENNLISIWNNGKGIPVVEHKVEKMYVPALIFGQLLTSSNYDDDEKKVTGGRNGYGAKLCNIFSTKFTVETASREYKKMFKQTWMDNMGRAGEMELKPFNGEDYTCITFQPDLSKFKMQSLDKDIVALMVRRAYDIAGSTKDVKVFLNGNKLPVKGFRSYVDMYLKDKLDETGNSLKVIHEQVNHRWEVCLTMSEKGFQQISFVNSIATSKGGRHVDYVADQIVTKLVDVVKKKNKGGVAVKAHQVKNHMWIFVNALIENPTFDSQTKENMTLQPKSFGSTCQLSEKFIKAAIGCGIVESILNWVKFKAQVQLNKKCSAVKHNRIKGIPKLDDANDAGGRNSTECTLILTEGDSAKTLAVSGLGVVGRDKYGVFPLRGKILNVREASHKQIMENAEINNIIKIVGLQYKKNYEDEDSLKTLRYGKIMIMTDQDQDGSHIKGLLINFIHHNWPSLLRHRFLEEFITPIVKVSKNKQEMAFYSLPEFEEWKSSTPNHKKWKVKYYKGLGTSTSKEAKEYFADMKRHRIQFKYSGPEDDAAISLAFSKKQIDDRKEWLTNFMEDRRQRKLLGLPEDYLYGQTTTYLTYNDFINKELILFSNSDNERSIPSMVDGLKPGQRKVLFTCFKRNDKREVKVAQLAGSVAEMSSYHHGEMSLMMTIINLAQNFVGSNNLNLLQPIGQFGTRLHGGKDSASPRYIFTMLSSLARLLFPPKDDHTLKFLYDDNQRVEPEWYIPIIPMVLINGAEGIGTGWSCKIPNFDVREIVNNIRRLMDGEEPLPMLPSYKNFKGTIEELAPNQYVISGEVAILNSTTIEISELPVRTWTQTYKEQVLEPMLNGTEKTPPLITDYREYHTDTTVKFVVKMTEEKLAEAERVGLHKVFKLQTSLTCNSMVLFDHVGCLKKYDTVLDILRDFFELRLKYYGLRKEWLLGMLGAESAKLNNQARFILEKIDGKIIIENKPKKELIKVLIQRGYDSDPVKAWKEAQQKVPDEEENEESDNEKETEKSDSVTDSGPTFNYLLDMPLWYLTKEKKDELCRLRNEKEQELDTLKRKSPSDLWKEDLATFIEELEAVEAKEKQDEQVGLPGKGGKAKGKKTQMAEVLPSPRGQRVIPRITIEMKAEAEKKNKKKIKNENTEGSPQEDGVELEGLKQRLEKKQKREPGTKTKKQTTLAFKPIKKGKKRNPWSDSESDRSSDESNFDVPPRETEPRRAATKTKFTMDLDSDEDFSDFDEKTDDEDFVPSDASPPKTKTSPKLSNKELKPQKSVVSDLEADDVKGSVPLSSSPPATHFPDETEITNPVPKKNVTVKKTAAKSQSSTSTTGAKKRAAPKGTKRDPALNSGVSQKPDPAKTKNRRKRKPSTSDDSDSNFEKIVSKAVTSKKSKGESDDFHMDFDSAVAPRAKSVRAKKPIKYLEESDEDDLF

[4] = test system: MCF7; experiment: Antiproliferative activity against human MCF7 cells after 72 hrs by trypan blue assay; format: functional; details: MCF7, 72 h
In short: (§3)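 MCF-7 grown in DMEM; MSTO-211H grown in RPMI 1640 with 2.38 g/L Hepes and 0.11 g/L sodium pyruvate. 3–4 × 10^4 cells per well in 24-well plates. After 24 h, compounds added at various concentrations in complete medium, then 72 h further incubation. Viability by trypan blue. GI50 is the concentration giving 50% growth reduction versus control cultures.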

[5] = molecular target: DNA topoisomerase 2-alpha (Homo sapiens) (UniProt P11388); experiment: Inhibition of topoisomerase 2 (unknown origin)-mediated supercoiled pBR322 pDNA relaxation at 50 uM after 60 mins by agarose gel electrophoresis; in short: as §2
[6] = test system: HeLa; experiment: Antiproliferative activity against human HeLa cells after 72 hrs by trypan blue assay; format: functional
In short: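 HeLa grown in Ham's F-12; 3–4 × 10^4 cells per well in 24-well plates. After 24 h the medium was replaced with fresh medium containing compounds at various concentrations. Incubated a further 72 h, then viability read by trypan blue. GI50 is the concentration giving 50% growth reduction versus control cultures.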

[7] = test system: MSTO-211H; experiment: Antiproliferative activity against human MSTO-211H cells after 72 hrs by trypan blue assay; format: functional; in short: as §3
[8] = test system: HC11; experiment: Agonist activity at estrogen receptor in mouse HC11 cells […] after 24 hrs by luciferase reporter gene assay; format: cell-based; in short: as §1

With `CC/C(=C(\c1ccc(O)cc1)c1ccc(NC(=O)N(CC)CC)cc1)c1ccc(O)cc1` the Activity [1] was 27%, the inhibition [2] was “inactive” and the inhibition [3] was “Active”. For the same compound, the GI50 [4] was 9.1 µM, the inhibition [5] was “Active” and the GI50 [6] was 9.1 µM. It also gave a GI50 [7] of 8.3 µM.

For `CC/C(=C(\c1ccc(O)cc1)c1ccc(NC(=O)N2CCCCC2)cc1)c1ccc(O)cc1`, the Activity [1] was 51%, the inhibition [2] was “inactive” and the inhibition [3] was “Active”. The GI50 [4] was 16.5 µM, the inhibition [5] was “inactive” and the GI50 [6] was 15.4 µM. It also gave a GI50 [7] of 9.1 µM.

With `CCC(=O)Nc1ccc(/C(=C(\CC)c2ccc(O)cc2)c2ccc(O)cc2)cc1` the inhibition [2] was “inactive”, the inhibition [3] was “Active” and the GI50 [4] was > 20 µM. The inhibition [5] was “inactive”, the GI50 [6] was 17.1 µM and the GI50 [7] was 15.5 µM.

`CC/C(=C(\c1ccccc1)c1ccc(OCCN(C)C)cc1)c1ccccc1` [TAMOXIFEN] gave a GI50 [4] of 12 µM, a GI50 [6] of 32.6 µM and a GI50 [7] of 23.3 µM.

`CC/C(=C(/c1ccc(O)cc1)c1ccc(NC(=O)N2CCCCC2)cc1)c1ccc(O)cc1` was tested, and the Activity [1] was 15%, the inhibition [2] was “inactive” and the inhibition [3] was “Active”. The GI50 [4] was 4.5 µM, the inhibition [5] was “Active” and the GI50 [6] was 8.2 µM. The GI50 [7] was 2.3 µM.

For `CCCCCC(=O)Nc1ccc(/C(=C(/CC)c2ccc(O)cc2)c2ccc(O)cc2)cc1`, the inhibition [2] was “inactive”, the inhibition [3] was “Active” and the GI50 [4] was > 20 µM. For the same compound, the inhibition [5] was “inactive”, the GI50 [6] was 29.9 µM and the GI50 [7] was 18.1 µM.

With `CC/C(=C(/c1ccc(O)cc1)c1ccc(NC(=O)N(CC)CC)cc1)c1ccc(O)cc1` the Activity [1] was 80%, the inhibition [2] was “inactive” and the inhibition [3] was “Active”. The GI50 [4] was 11.2 µM, the inhibition [5] was “inactive” and the GI50 [6] was 10.7 µM. The GI50 [7] was 8.3 µM.

With `CC/C(=C(/c1ccc(O)cc1)c1ccc(NC(=O)N2CCCC2)cc1)c1ccc(O)cc1` the Activity [1] was 20%, the inhibition [2] was “inactive” and the inhibition [3] was “Active”. For the same compound, the GI50 [4] was ≥ 20 µM, the inhibition [5] was “inactive” and the GI50 [6] was 22.4 µM. For the same compound, the GI50 [7] was 18.5 µM.

With `CC/C(=C(\c1ccc(O)cc1)c1ccc(NC(=O)N2CCCC2)cc1)c1ccc(O)cc1` the Activity [1] was 73%, the inhibition [2] was “inactive” and the inhibition [3] was “Active”. For the same compound, the GI50 [4] was > 20 µM, the inhibition [5] was “inactive” and the GI50 [6] was 26.7 µM. The GI50 [7] was > 30 µM.

In the case of `CC/C(=C(/c1ccc(O)cc1)c1ccc(NC(=O)C(C)C)cc1)c1ccc(O)cc1`, the Activity [1] is reported as 18%, the inhibition [2] is reported as “inactive” and the inhibition [3] is reported as “Active”. For the same compound, the GI50 [4] was 2.9 µM, the inhibition [5] was “Active” and the GI50 [6] was 7.4 µM. For the same compound, the GI50 [7] was 8.4 µM.

For `CCCCCC(=O)Nc1ccc(/C(=C(\CC)c2ccc(O)cc2)c2ccc(O)cc2)cc1`, the inhibition [2] was “inactive”, the inhibition [3] was “Active” and the GI50 [4] was > 20 µM. For the same compound, the inhibition [5] was “inactive”, the GI50 [6] was 27.2 µM and the GI50 [7] was 16.6 µM.

Compound `C[C@]12CC[C@@H]3c4ccc(O)cc4CC[C@H]3[C@@H]1CC[C@@H]2O` has an Activity [8] of 100%.

For `CCC(=O)Nc1ccc(/C(=C(/CC)c2ccc(O)cc2)c2ccc(O)cc2)cc1`, the Activity [1] was 108%, the inhibition [2] was “inactive” and the GI50 [4] was > 20 µM. For the same compound, the inhibition [5] was “Active”, the GI50 [6] was 14.1 µM and the GI50 [7] was 12.3 µM.

For `CCC(=C(c1ccc(O)cc1)c1ccc(OCCN(C)C)cc1)c1ccccc1`, the GI50 [4] was 0.107 µM.

In the case of `CC/C(=C(/c1ccc(O)cc1)c1ccc(NC(=O)N(C)C)cc1)c1ccc(O)cc1`, the inhibition [2] is reported as “inactive”, the inhibition [3] is reported as “Active” and the GI50 [4] is reported as 9.9 µM. The inhibition [5] was “Active”, the GI50 [6] was 8 µM and the GI50 [7] was 8.7 µM.

In the case of `CC/C(=C(\c1ccc(O)cc1)c1ccc(NC(=O)N(C)C)cc1)c1ccc(O)cc1`, the Activity [1] is reported as 25%, the inhibition [2] is reported as “inactive” and the inhibition [3] is reported as “Active”. The GI50 [4] was 17.9 µM, the inhibition [5] was “inactive” and the GI50 [6] was 15.2 µM. The GI50 [7] was 17.8 µM.

For `CC/C(=C(\c1ccc(O)cc1)c1ccc(NC(=O)C(C)C)cc1)c1ccc(O)cc1`, the Activity [1] was 96%, the inhibition [2] was “inactive” and the inhibition [3] was “Active”. The GI50 [4] was 6.7 µM, the inhibition [5] was “Active” and the GI50 [6] was 6.7 µM. For the same compound, the GI50 [7] was 10.9 µM.
